High-throughput results (PubChem)
Most compounds without a hit are left out; they make up all but 3.8% or so of the library.
KCNK9 inh: KCNK9 potassium channel inhibitors, primary screen, HEK293 cells, thallium flux | AID 488922, 2010 | 310,000 compounds, 1.2% hits | B-score at 10 µM | Potassium channel subfamily K member 9 (Homo sapiens), Q9NPC2 | FluxOR thallium flux fluorescence; active compounds read low;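 active = ratio B-score over 3 SD below the library mean, with starting fluorescence within 5 SD of its mean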;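 note: negative B-score means less thallium flux so channel inhibition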
KCNQ1 inh: inhibitors of human KCNQ1 channel, primary screen, cell-based, thallium flux, high-throughput; AID 2642, 2010; Potassium voltage-gated channel subfamily KQT member 1 (Homo sapiens), P51787; B-score at 10 µM; 310,000 compounds, 1.3% hits; CHO-K1 KCNQ1, FluxOR thallium flux fluorescence; active compounds read high;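 active = compounds whose thallium flux B-score, printed positive for inhibition, exceeds three library SD while starting fluorescence stays within three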;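 note: channel opened by potassium depolarization with thallium stimulus after 20 min compound exposure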
Target sequence (P51787 whole entry, looked up): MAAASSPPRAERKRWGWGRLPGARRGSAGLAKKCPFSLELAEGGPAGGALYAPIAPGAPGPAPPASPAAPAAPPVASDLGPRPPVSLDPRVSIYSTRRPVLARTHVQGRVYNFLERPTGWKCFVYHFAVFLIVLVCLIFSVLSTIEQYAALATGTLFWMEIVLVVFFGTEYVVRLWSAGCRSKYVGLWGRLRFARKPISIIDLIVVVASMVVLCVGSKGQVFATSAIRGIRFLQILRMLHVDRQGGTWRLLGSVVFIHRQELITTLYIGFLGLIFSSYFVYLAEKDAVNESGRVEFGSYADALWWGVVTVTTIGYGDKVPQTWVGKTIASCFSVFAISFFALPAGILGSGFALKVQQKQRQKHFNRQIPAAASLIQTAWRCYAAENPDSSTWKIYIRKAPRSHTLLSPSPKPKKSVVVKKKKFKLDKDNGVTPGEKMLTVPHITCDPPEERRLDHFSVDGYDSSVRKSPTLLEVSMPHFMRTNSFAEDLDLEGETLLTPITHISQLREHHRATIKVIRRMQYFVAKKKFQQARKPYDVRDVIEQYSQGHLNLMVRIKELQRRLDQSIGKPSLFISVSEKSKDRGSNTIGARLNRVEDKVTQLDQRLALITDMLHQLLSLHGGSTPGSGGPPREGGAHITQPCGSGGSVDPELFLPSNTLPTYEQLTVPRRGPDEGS
Kir21 block: inhibitors of mouse Kir2.1 inward-rectifier potassium channel; HEK293-Kir2.1, FluxOR thallium flux fluorescence; active compounds read low; B-score at 10 µM; 310,000 compounds, 0.85% hits; AID 1672, 2009;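 active = fluorescence ratio B-score at or below minus 3 SD of library scores, with starting-brightness B-score within 2 SD, cut at about -4.2 in these data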;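 note: channel flux triggered by added potassium and thallium sulfate stimulus; B-score of peak minus minimum fluorescence over baseline after thallium stimulus; more negative B-score means stronger Kir2.1 block with less thallium influx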
KCNQ1 act: potentiators or activators of KCNQ1 channel, primary screen, cell-based, thallium flux, high-throughput; 310,000 compounds, 0.35% hits; CHO-K1 KCNQ1, thallium flux FluxOR fluorescence; active compounds read high; Potassium voltage-gated channel subfamily KQT member 1 (Homo sapiens), P51787; B-score at 10 µM;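 active = fluorescence ratio B-score, a plate-corrected score, at least three library SD, with initial intensity B-score within 5 SD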
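Schedule – 37 °C overnight plating, 90-min dark dye load, 20-min compound pretreatment · System – stable KCNQ1 CHO-K1 line · Probe or stimulus – thallium- and potassium-containing depolarizing buffer · Measured by – kinetic FluxOR fluorescence, 10 s baseline plus 110 s post-stimulus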
KCNK3 block: human KCNK3 channel inhibitors, primary screen, CHO cells, FluxOR thallium flux, B-score; Potassium channel subfamily K member 3 (Homo sapiens), O14649; FluxOR fluorescence; active compounds read low; B-score at 10 µM; 340,000 compounds, 0.84% hits; AID 602410, 2012;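 active = B-score under library mean minus 4 SD, starting fluorescence ratio at most library mean plus 5 SD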;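 note: more negative B-score means stronger inhibition of thallium flux through KCNK3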
hERG protect: hERG rescue from dofetilide block, primary screen, cell-based, CHO-hERG, FluxOR thallium flux, dofetilide IC70; 310,000 compounds, 0.51% hits; Voltage-gated inwardly rectifying potassium channel KCNH2 (Homo sapiens), Q12809; activation (rescue from dofetilide block), less the hit threshold, % at 10 µM; dofetilide IC70 present;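 active = activation above the mean of controls blocked by dofetilide plus 5 SD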;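 note: thallium influx through hERG after potassium depolarization seen as dye fluorescence rise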
An asterisk follows results filed as active; i = inactive; x = no result given.

SMILES	KCNK9 inh	KCNQ1 inh	Kir21 block	KCNQ1 act	KCNK3 block	hERG protect
O=C(COC(=O)c1ccc(O)cc1O)N=c1sccn1Cc1ccccc1Cl	-6.92*	i	-1.9	i	i	-9.7
COC(=O)c1cc(NC(=O)c2cccs2)ccc1N1CCOCC1	i	i	0.77	i	i	-22.2
COc1ccc(/C=N/Nc2cc(C)nc3c(C)cccc23)cc1	i	6*	-0.72	i	i	-26.3
CCOC(=O)C1=C(C)N=C2SC(C(=O)OC)=CC(=O)N2C1c1ccc(F)cc1 (stereo not given)	i	i	-5.37*	i	i	-12.8
COc1ccc(-c2c(C)nn(-c3ccccc3)c2N)cc1OC	i	i	1.83	i	i	4.7*
CC(=O)Nc1ccc2c(c1)Cc1ccc(Cl)cc1-2	x	x	x	x	i	x
COc1ccc(S(=O)(=O)Nc2cc(C)ccc2OC)cc1C	i	i	-6.96*	i	i	-2.5
CCOC(=O)c1c(C)[nH]c(N=Nc2ccc(C)cc2C)c1C	i	i	0.79	i	i	-2.0
Cc1ccc(C)n1CCN1CCN(C(=O)CC#N)CC1	i	i	-0.12	i	i	-14.7
Cc1cccc(NC(=O)CSCC(=O)Nc2cc(Cl)ccc2N2CCN(C)CC2)c1	i	i	-4.6*	i	i	-11.8
CCCCNC(=S)Nc1ccccc1Cc1ccccc1	i	i	-4.74*	i	i	-10.6
COc1ccc(NC(=O)CN(C)C(C)C(=O)NC(=O)NC2CCCCC2)cc1 (stereo not given)	i	i	1.09	i	i	-4.0
Cc1ccc(OCC(=O)Nc2oc(-c3ccccc3)c(-c3ccccc3)c2C#N)cc1	i	6*	0.36	i	i	-3.8
N#Cc1nc(COc2ccc(Cl)cc2Cl)oc1N1CCN(c2ccccc2)CC1	-6.61*	i	0.68	i	i	-17.4
COc1ccc(CNC(=O)c2csc(Cc3ccc(Cl)cc3)n2)cc1	i	i	-9.03*	i	i	-8.1
CN1CCN(c2ccccc2NC(=O)c2ccc(-c3ccccc3)cc2)CC1	i	i	-1.76	i	-8.76*	-14.2
Cc1ccc(CSc2nnc([C@@H]3CCCN3C(=O)OC(C)(C)C)o2)cc1	i	i	-7.13*	i	i	-6.7
COc1ccc(C2c3ccc4ccccc4c3Oc3ncn(CCN(C)C)c(=N)c32)cc1 (stereo not given)	i	i	-4.28*	i	i	-19.6
O=c1cc2c(nn1Cc1c(Cl)cccc1Cl)-c1ccccc1CC2	i	i	-0.78	9*	i	-4.8
CC(Cc1cccs1)NC(=S)Nc1ccc(Cl)c(Cl)c1 (stereo not given)	i	i	-0.19	i	i	-6.1
CCCCNC(=O)c1onc(CSc2ccc(Cl)cc2)c1C(=O)NCCCC	i	i	1.16	i	i	-4.6
Brc1ccccc1OCCOCCOc1cccc2cccnc12	i	i	-4.55*	i	i	-0.8
COC(=O)C1=C(C)Nc2nc(SCc3ccccc3)[nH]c(=O)c2C1c1cccs1 (stereo not given)	i	i	-1.11	i	i	-4.9
Cc1ccc(SCc2cc(=O)[nH]c(Nc3nc(C)c4ccc(C)cc4n3)n2)cc1	i	i	0	i	i	-10.5
Cc1cc2ccccn2c1C(=O)c1ccc(F)cc1	-7.21*	i	-0.52	i	i	-5.5
SMILES	KCNK9 inh	KCNQ1 inh	Kir21 block	KCNQ1 act	KCNK3 block	hERG protect
Fc1ccc2nncc(SCc3ccccc3Cl)c2c1	x	x	x	x	i	x
Cc1ccc(C)c(S(=O)(=O)NC2CCSC2=O)c1 (stereo not given)	x	x	x	x	i	x
Cn1c(SCC(=O)NC2CCS(=O)(=O)C2)nnc1-c1ccco1 (stereo not given)	x	x	x	x	i	x
CCOc1ccccc1N1CCN(C2=C(NS(=O)(=O)c3cccs3)C(=O)c3ccccc3C2=O)CC1	-6.62*	i	1.53	i	i	-7.5
Nc1ccc(C#Cc2ccc3oc4ccccc4c(=O)c3c2)cc1	i	i	-1.18	i	i	-8.8
COc1cc(CNCc2ccco2)ccc1OCc1ccccc1	i	i	0.02	i	i	-10.4
CCCC(=O)n1nc(-c2ccc(C)cc2)nc1NCc1ccco1	i	i	0.02	10*	i	-12.5
CCN(CC)C(=O)CC(c1ccccc1)c1ccco1 (stereo not given)	i	i	-1.65	i	i	-11.3
Cc1ccc(C(=O)OCC(=O)Nc2sc3c(c2C#N)CCCC3)cc1NC(=O)c1ccco1	i	i	0	19*	i	-4.0
CCCC1=C(C(=O)OCC)C(c2cccs2)C(C#N)=C(N)O1 (stereo not given)	i	i	-1.86	i	i	-12.3
Cc1nc(NCCCN2CCOCC2)c2cnn(-c3ccccc3)c2n1	x	x	x	x	i	x
Cc1ccc(C(=O)CC(=O)COc2ccc(Cl)cc2C)cc1	i	i	-0.34	7*	i	-3.3
Nc1c2c(nc3sc4c(c13)CCCC4)-c1ccccc1CC2	i	i	0.13	i	i	-12.2
CCCCn1c(=N)n(CC(O)COc2cccc(C)c2)c2ccccc21 (stereo not given)	i	7*	-5.19*	i	i	-23.6
COc1ccc(NC(=O)c2cc(S(=O)(=O)N3CCOCC3)ccc2C)cc1S(=O)(=O)N1CCCCC1	x	x	x	x	i	x
OC(COCc1cccs1)CN1CCN(c2cccc(Cl)c2)CC1 (stereo not given)	i	i	1.51	i	i	-15.1
CCn1c2ccccc2c2cc(NC(=O)c3coc(=O)c(Br)c3)ccc21	-8.81*	i	-1.32	i	x	-18.6
COCCN(CCOC)Cc1c(O)ccc2c3c(c(=O)oc12)CCC3	-7.11*	i	-1.12	i	i	-7.2
CC1CN(C=O)CC(C)N1CCN1C(C)CN(C=O)CC1C (stereo not given)	x	x	x	x	i	x
COC(=O)c1cc(NC(=O)c2cc(-c3ccc(Cl)cc3)oc2C(F)(F)F)ccc1N1CCOCC1	i	7*	0.98	i	i	-12.8
